Published values gathered from unrelated publications.
Protocols differ between the studies behind these lines.

`CC(C)n1c(C2CCNCC2)nc2c([N+](=O)[O-])c(Br)c(Br)cc21` has a Cmax of 73.2 ng/mL (human, plasma; oral, 100 mg, patients).
`COc1ccc(NC(=O)NCc2cn(Cc3ccccc3C)nn2)cc1` has a viability of 124% (L02; cell growth or viability, CCK-8; 50 µM, 72 h).
`O=C(Nc1ccc(-c2cn(Cc3ccc(Br)cc3)nn2)cc1)Nc1ccccc1Br` has a viability of 104% (L02; cell growth or viability, CCK-8; 50 µM, 72 h).
For `O=C(COc1ccc(Cl)cc1)NC12CC(c3nnc([C@H]4C[C@@H](OC(F)(F)F)C4)o3)(C1)C2`, the Cmax was 5.39 µM (human, plasma; oral, 100 mg, multiple doses, once daily, steady state, healthy volunteers).
`COc1ccc(-c2c(Nc3ccccn3)[nH]c3c(C4=CCCCC4)c(-c4ccccc4)nn3c2=O)cc1` has a Cmax of 4960 ng/mL (human, plasma; oral, 150 mg once daily, multiple doses, patients).
The viability of `O=C(Nc1ccc(Cl)cc1)Nc1cccc(-c2cn(Cc3cccc(Cl)c3)nn2)c1` is reported as 71.8% (L02; cell growth or viability, CCK-8; 50 µM, 72 h).
With `COc1ccc2c(c1)CN(C(=O)CCN1CCC(Cc3ccccc3)CC1)CC[S@@+]2[O-]` the Cmax was 130 ng/mL (male human, plasma; intravenous, 0.05 mg/kg, healthy volunteers).
`Cc1ccccc1Cn1cc(-c2cccc(NC(=O)Nc3ccc(F)cc3)c2)nn1` has a viability of 103% (L02; cell growth or viability, CCK-8; 50 µM, 72 h).
`O=C(Nc1ccc(Cl)cc1)Nc1cccc(-c2cn(Cc3ccc(Cl)cc3)nn2)c1` has a viability of 102% (L02; cell growth or viability, CCK-8; 50 µM, 72 h).
For `CCONC(=O)N1CCC[C@H](C(=O)NCc2nc(-c3ccc(C#N)cc3)cs2)C1`, the efflux ratio was 6.9 (Caco-2).
`O=C(Nc1ccc(-c2cn(Cc3ccc(Cl)cc3)nn2)cc1)Nc1ccccc1Br` gave a viability of 113% (L02; cell growth or viability, CCK-8; 50 µM, 72 h).
For `COc1ccc(NC(=O)Nc2ccc(-c3cn(Cc4cccc(Cl)c4)nn3)cc2)cc1`, the viability was 114% (L02; cell growth or viability, CCK-8; 50 µM, 72 h).
